For seven compounds, IC50, EC50 and Selectivity index results are on record in ChEMBL document CHEMBL1140312, “Synthesis and biological evaluation of geminal disulfones as HIV-1 integrase inhibitors” (J Med Chem, 2005).

Assay [1] concerns the target T1, Human immunodeficiency virus type 1 integrase (Human immunodeficiency virus 1, UniProt Q7ZJM1). Put plainly: Inhibitory concentration against integration of HIV-1 Integrase.
The target in assay [2] is T1, Human immunodeficiency virus type 1 integrase. As to the kind of experiment: Inhibitory concentration against 3'processing of HIV-1 Integrase.
Assay [3] relates to HeLa. As to the kind of experiment: Antiviral activity against human immuno deficiency virus type 1 in HeLa H1-JC.37 cells. In kind it is functional, cell-based. The essentials:
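HIV-1 focal infectivity assay in HeLa H1-JC.37 indicator cells (HeLa CD4 expressing human CCR5, naturally CXCR4). Foci immunostained with monoclonal antibody 22-6 at 1/800 and counted under a dissecting microscope at 30× to 100×. Plotted as percentage of no-drug control foci against inhibitor concentration; EC50 from best-fit line of linear portion; at least three separate experiments.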

Assay [4] relates to HeLa. Put plainly: Cytotoxicity for HeLa H1-JC.37 cells using MTS assay. Type of assay: functional, cell-based. Particulars: Homo sapiens. Put shortly:
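HeLa H1-JC.37 cell proliferation measured by MTS assay under manufacturer's recommended conditions. Data plotted as percentage of no-drug control against inhibitor concentration; IC50 for 50% inhibition of proliferation taken from best-fit line of linear portion of plot; at least two separate experiments.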
For orientation: Formazan colour is commonly taken as a measure of viable cells.

For assay [5], the system named is HeLa. As to the kind of experiment: Ratio of cytotoxicity for HeLa H1-JC.37 cells (IC50) to antiviral activity against HIV-1 (EC50). Type of assay: functional, Homo sapiens. Put shortly: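 Ratio of cytotoxic IC50 to antiviral EC50 in HeLa H1-JC.37 cells (HeLa CD4 expressing CCR5). EC50 came from an HIV-1 focal infectivity assay: mAb 22-6 (1/800) immunostaining, foci counted at 30× to 100×, best-fit linear portion of % no-drug control foci versus concentration, at least three experiments. IC50 came from an MTS proliferation assay, same fitting, at least two experiments.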

T1 sequence (Q7ZJM1 whole entry): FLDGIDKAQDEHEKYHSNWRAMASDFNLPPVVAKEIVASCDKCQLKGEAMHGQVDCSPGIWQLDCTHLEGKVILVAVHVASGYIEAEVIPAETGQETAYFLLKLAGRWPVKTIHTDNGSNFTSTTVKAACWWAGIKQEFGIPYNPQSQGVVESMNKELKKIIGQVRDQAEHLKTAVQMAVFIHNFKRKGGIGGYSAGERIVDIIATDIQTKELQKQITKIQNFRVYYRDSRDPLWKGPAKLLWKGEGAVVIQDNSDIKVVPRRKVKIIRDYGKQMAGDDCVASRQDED

For orientation: IC50 means the point on the concentration scale where inhibition reaches its midpoint. With `COc1cc(/C=C/S(=O)(=O)CS(=O)(=O)/C=C/c2ccc(C(C)=O)c(OC)c2)ccc1C(C)=O`, the IC50 in assay [1] and in assay [2] was over 1000 µM each time.

As usually defined, the EC50 is the concentration needed to bring the measured effect to its halfway point. Higher therefore signals weaker potency. In the assay with HeLa [3], `COc1cc(/C=C/S(=O)(=O)CS(=O)(=O)/C=C/c2ccccc2)cc(O)c1O` returned a concentration for a half-maximal effect (EC50) of 4.5 µM. Also, the figures for the IC50 (with HeLa [4]; in assay [1]; in assay [2]) were 19 µM, 80 µM and 80 µM, respectively. Further, in the assay with HeLa [5], the Selectivity index worked out at 4.3.

Turning to `O=S(=O)(/C=C/c1ccc(OCc2ccccc2)c(OCc2ccccc2)c1)CS(=O)(=O)/C=C/c1ccc(OCc2ccccc2)c(OCc2ccccc2)c1`, the IC50 in assay [1] and in assay [2] was 700 µM throughout.

Turning to `COc1cc(/C=C/S(=O)(=O)CS(=O)(=O)/C=C/c2cc(O)c(O)c(OC)c2)cc(O)c1O`, in the assay with HeLa [3], the EC50 was 1.3 µM. In addition, the IC50 in the assay with HeLa [4] was 29 µM; in assay [1], 50 µM; in assay [2], 50 µM. Also, in the assay on HeLa [5], the Selectivity index came out at 22.

For the compound `O=S(=O)(/C=C/c1cc(O)c(O)c(O)c1)CS(=O)(=O)/C=C/c1cc(O)c(O)c(O)c1`, in the assay on HeLa [3], the midpoint of the response, the EC50, lay at 0.3 µM. In addition, the results for the IC50 (with HeLa [4]; in assay [1]; in assay [2]) were 169 µM, 0.9 µM and 1.8 µM, respectively. In addition, the Selectivity index in the assay on HeLa [5] was 563.

`O=C(O)C(=O)CC(=O)c1cc(OCc2ccccc2)cc(OCc2ccccc2)c1` gave an EC50 in the assay with HeLa [3] of 0.78 µM. The same compound had an IC50 in assay [2] of over 1000 µM.

`O=S(=O)(/C=C/c1ccc(O)c(O)c1)CS(=O)(=O)/C=C/c1ccc(O)c(O)c1` returned an EC50 with HeLa [3] of 2.4 µM. Also, the half-inhibitory concentration (IC50) in the assay on HeLa [4] was 187 µM; in assay [1] it was 5 µM; in assay [2], 4 µM. The Selectivity index in the assay on HeLa [5] turned out to be 78.
